The values below come from ChEMBL document CHEMBL5352422, “Development of l-Dopa-containing diketopiperazines as blood-brain barrier shuttle” (Eur J Med Chem, 2022).

The source made the active and inactive calls. The rule behind the calls is not given here.

A short description of data set [1]: Stability of the compound in stimulated gastric fluid at 10 mg/ml pepsin by measuring observed rate constant measured upto 60 mins by HPLC analysis. The following applies: simulated gi fluid, 1 h. The data set is classed as ADME. The method, boiled down: (§1)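 USP simulated gastric fluid containing pepsin, preheated, in a 37 °C shaking water bath. Samples at 0, 15, 30 and 60 min were deproteinized with ice-cold acetonitrile containing 0.5% formic acid, centrifuged at 4 °C, filtered and analyzed by HPLC. Means of three experiments.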

Data set [2] in a line: Induction of DNA damage in Primary human whole blood cell assessed as 8-OH-dG adducts formation at 250 nM incubated for 24 hrs by […] (reference value: 0.12 to 2.21 pg/ml). The class given is functional.
Data set [3] has as its system PC-12. In words: Upregulation of xCT expression in MPP+ induced rat PC-12 cells at 100 nM pretreated with compound for 24 hrs followed by MPP+ stimulation and measured after 6 hrs. The class given is functional, cell-based. As to conditions: time 30.0 hrs. An outline of the steps:
(§2)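 PC12 cells pretreated 24 h with compound, then exposed to 25 μM MPP+ for 6 h. mRNA quantified by real-time PCR (95 °C 3 min, then 40 cycles of 95 °C 10 s and 62 °C 30 s), samples in triplicate. Values normalized to β-actin, expressed as 2^-ΔΔCt with untreated cells set to 1.0. n = 3.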

Data set [4] in a line: Induction of DNA damage in Primary human whole blood cell assessed as total DNA damage score at 100 nM incubated for 24 hrs by Comet assay (reference value: 35.4 to 77.9). The class given is functional.
A short description of data set [5]: Antioxidant activity against Primary human whole blood cell assessed as trolox equivalent of total antioxidant capacity at 50 nM incubated for 24 hrs (19.3 to 32.5 mmolequiv/L ). The data set is classed as functional.
Data set [6] in a line: Partition coefficient, logP of the compound by HPLC-UV analysis. As to conditions: octanol/water. The class given is physicochemical.
Data set [7] is described as follows: Induction of DNA damage in rat Cerebral cortex cell assessed as total DNA damage score at 100 nM incubated for 24 hrs by Comet assay (reference value: 36.8 to 89.2). The data set is classed as functional, Cerebral cortex neuron.
Data set [8] can be described thus: Antioxidant activity against rat Cerebral cortex cell assessed as H2O2 equivalent of total oxidative stress at 500 nM incubated for 24 hrs (0.7 to 2.3 micromolequiv/L). The data set is classed as functional, Cerebral cortex neuron.
A short description of data set [9]: Stability of the compound in stimulated intestinal fluid at 40 mg/ml pancreatin by measuring half life measured upto 180 mins by HPLC analysis. As to conditions: simulated intestinal fluid with pancreatin. The data set is classed as ADME. An outline of the steps:
(§3)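 USP simulated intestinal fluid containing pancreatin, in a 37 °C shaking water bath. Samples at 0, 60, 120 and 180 min were quenched with ice-cold acetonitrile containing 0.5% formic acid, centrifuged at 4 °C for 10 min, filtered and analyzed by HPLC. Means of three experiments ± SD.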

Data set [10] can be described thus: Genotoxicity in human Lymphocyte assessed as sister chromatid exchange measured per cells at 50 nM incubated for 72 hrs giemsa staining based fluorescence method (reference value: 6.6 to 14.3). The data set is classed as toxicity, cell-based. As to conditions: 0.05 µM.
A short description of data set [11]: Antioxidant activity against rat Cerebral cortex cell assessed as trolox equivalent of total antioxidant capacity at 50 nM incubated for 24 hrs (14.7 to 27.5 mmolequiv/L ). The class given is functional, Cerebral cortex neuron.
Data set [12] can be described thus: Genotoxicity in human Lymphocyte assessed as sister chromatid exchange measured per cells at 100 nM incubated for 72 hrs giemsa staining based fluorescence method (reference value: 6.6 to 14.3). As to conditions: 0.1 µM. The data set is classed as toxicity, cell-based.
Data set [13] relates to PC-12. In words: Upregulation of GSTA-2 expression in MPP+ induced rat PC-12 cells at 100 nM pretreated with compound for 24 hrs followed by MPP+ stimulation and measured after 6 hrs. The class given is functional, cell-based. As to conditions: time 30.0 hrs. An outline of the steps:
as §2

Data set [14] relates to PC-12. In words: Cytoprotective activity against MPP+ induced cell death in rat PC-12 cells at 10 to 500 nM preincubated with compound for 24 hrs followed by MPP+ exposure for 24 hrs by MTT assay. As to conditions: dose 10-500 nM, time 48.0 hrs. The class given is functional, cell-based. The method, boiled down:
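PC12 cells in RPMI with horse and fetal calf serum on polylysine-coated flasks. Pretreated 24 h with compound (10–500 nM), then 25 µM MPP+ for a further 24 h. MTT formazan solubilized in SDS/HCl, read at 550 nm. Expressed as % of untreated control absorbance; n = 3, mean ± SD.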
In general terms: Formazan colour is commonly taken as a measure of viable cells.

A short description of data set [15]: Stability of the compound in stimulated intestinal fluid at 10 mg/ml pancreatin by measuring observed rate constant measured upto 180 mins by HPLC analysis. The following applies: simulated gi fluid, 3 h. The data set is classed as ADME. The method, boiled down: as §3
The test system of data set [16] is PC-12. The experiment in a line: Upregulation of GR expression in MPP+ induced rat PC-12 cells at 100 nM pretreated with compound for 24 hrs followed by MPP+ stimulation and measured after 6 hrs. The data set is classed as functional, cell-based. As to conditions: time 30.0 hrs. The method, boiled down:
as §2

Data set [17] is described as follows: Induction of DNA damage in Primary human whole blood cell assessed as total DNA damage score at 500 nM incubated for 24 hrs by Comet assay (reference value: 35.4 to 77.9). The data set is classed as functional.
Data set [18] concerns PC-12. In words: Upregulation of Gpx expression in MPP+ induced rat PC-12 cells at 100 nM pretreated with compound for 24 hrs followed by MPP+ stimulation and measured after 6 hrs. The following applies: time 30.0 hrs. The class given is functional, cell-based. The method, boiled down:
as §2

A short description of data set [19]: Induction of DNA damage in rat Cerebral cortex cell assessed as total DNA damage score at 500 nM incubated for 24 hrs by Comet assay (reference value: 36.8 to 89.2). The class given is functional, Cerebral cortex neuron.
A short description of data set [20]: Stability of the compound in hydrochloric acid buffer assessed as chemical hydrolysis by measuring observed rate constant at pH 1.2. The data set is classed as physicochemical. An outline of the steps:
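Chemical hydrolysis at 37 °C in hydrochloric acid buffer pH 1.2 or phosphate buffer pH 7.4. Remaining compound followed by HPLC with UV detection. t1/2 and k_obs are means of three experiments ± SD.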

The subject of data set [21] is PC-12. In words: Upregulation of GCLM expression in MPP+ induced rat PC-12 cells at 100 nM pretreated with compound for 24 hrs followed by MPP+ stimulation and measured after 6 hrs. The data set is classed as functional, cell-based. The following applies: time 30.0 hrs. The method, boiled down:
as §2

The nature of data set [22]: Genotoxicity in human Lymphocyte assessed as sister chromatid exchange measured per cells at 500 nM incubated for 72 hrs giemsa staining based fluorescence method (reference value: 6.6 to 14.3). The data set is classed as toxicity, cell-based. The following applies: 0.5 µM.
Data set [23] is described as follows: Stability of the compound in stimulated gastric fluid at 10 mg/ml pepsin by measuring half life measured upto 60 mins by HPLC analysis. The data set is classed as ADME. The following applies: simulated gastric fluid with pepsin. The method, boiled down: as §1
Data set [24] in a line: Genotoxicity in human Lymphocyte assessed as micronuclei formation measured per 1000 cells at 10 nM incubated for 72 hrs giemsa staining based analysis (reference value: 4.5 to 17.9). The data set is classed as toxicity, cell-based. As to conditions: 0.01 µM. An outline of the steps:
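Human whole-blood lymphocyte cultures with phytohemagglutinin, incubated with compound for 72 h at 37 °C. Cytochalasin B added at 44 h. Cells fixed in ice-cold methanol/acetic acid 1:1, cytospun, Giemsa-stained. At least 1000 binucleated lymphocytes per concentration scored for micronuclei by one observer.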

`C#CCSC[C@H]1NC(=O)[C@H](Cc2ccc(OC(C)=O)c(OC(C)=O)c2)NC1=O`: the Kobs is 0.008 h⁻¹ in data set [1], 0.198 h⁻¹ in [15] and 0.005 h⁻¹ in data set [20]. The Activity worked out at 0.13 pg/mL in data set [2]; 35.6 in data set [4]; 19.5 mmolequiv/L in data set [5]; 37.8 in [7]; 0.6 umolequiv/L in data set [8]; 6.8 in data set [10]. Further, the Activity in data set [11] stood at 15.5 mmolequiv/L; in data set [12] it was 6.6; in [17], 36.3; in [19] it was 38.1; in data set [22] it was 6.9; in data set [24] it was 4.6. Besides, the result with PC-12 [3], with PC-12 [13], in the data set with PC-12 [14], in the data set on PC-12 [16], in the data set on PC-12 [18] and in the data set with PC-12 [21] was Active. Also, the logP (commonly a log measure of how a compound divides between an organic and an aqueous phase) in [6] was 0.35. Besides, the half-life (usually how long it takes for the measured level to halve) in [9] is 2.57 h; in [23] it was 91 h.

With `C=CCSC[C@H]1NC(=O)[C@H](Cc2ccc(OC(C)=O)c(OC(C)=O)c2)NC1=O`, the Kobs is 0.029 h⁻¹ in data set [1], 1.03 h⁻¹ in data set [15] and 0.037 h⁻¹ in data set [20]. Further, the Activity stood at 0.12 pg/mL in data set [2]; 35.5 in data set [4]; 19.4 mmolequiv/L in data set [5]; 37.1 in data set [7]; 0.7 umolequiv/L in data set [8]; 6.7 in data set [10]. Also, the Activity was determined as 14.3 mmolequiv/L in data set [11]; 6.9 in [12]; 36.1 in data set [17]; 37.6 in data set [19]; 7 in data set [22]; 4.7 in data set [24]. For the same compound, the lipophilicity (logP) in [6] came to 0.68. In the data set on PC-12 [14], the result was Active. Further, the half-life in data set [23] was 24.2 h.
